{"source": "ChEMBL document CHEMBL4680191", "about": "“Discovery of novel akt1 inhibitor induces autophagy associated death in hepatocellular carcinoma cells” (Eur J Med Chem, 2020)", "key": {"[1]": {"system": "Huh-7", "experiment": "Antitumour activity against human Huh-7 cells xenografted in nude mouse assessed as reduction in tumour volume at […], ip up to 15 days", "assay_type": "functional, organism-based", "details": "time day <=15", "outline": "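Nude mice bearing subcutaneous Huh-7 xenografts received 25 or 50 mg/Kg compound intraperitoneally. Tumor volume was followed from day 1 to day 15, with excised tumors weighed at the end. Body weight was also monitored.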"}, "[2]": {"system": "Huh-7", "experiment": "Induction of apoptosis in human Huh-7 cells by Annexin V/propidium iodide staining based flow cytometric analysis", "assay_type": "functional, cell-based", "details": "dose 0.1-0.2 µM"}, "[3]": {"system": "Huh-7", "experiment": "Induction of autophagosome in human Huh-7 harboring GFP-LC3 cells at 0.2 uM in presence of Baf-A1 by fluorescence microscopic analysis", "assay_type": "functional, cell-based"}, "[4]": {"target": "RAC-gamma serine/threonine-protein kinase (Homo sapiens, UniProt Q9Y243, S472D)", "sequence (Q9Y243 2-479 S472D limits assumed)": "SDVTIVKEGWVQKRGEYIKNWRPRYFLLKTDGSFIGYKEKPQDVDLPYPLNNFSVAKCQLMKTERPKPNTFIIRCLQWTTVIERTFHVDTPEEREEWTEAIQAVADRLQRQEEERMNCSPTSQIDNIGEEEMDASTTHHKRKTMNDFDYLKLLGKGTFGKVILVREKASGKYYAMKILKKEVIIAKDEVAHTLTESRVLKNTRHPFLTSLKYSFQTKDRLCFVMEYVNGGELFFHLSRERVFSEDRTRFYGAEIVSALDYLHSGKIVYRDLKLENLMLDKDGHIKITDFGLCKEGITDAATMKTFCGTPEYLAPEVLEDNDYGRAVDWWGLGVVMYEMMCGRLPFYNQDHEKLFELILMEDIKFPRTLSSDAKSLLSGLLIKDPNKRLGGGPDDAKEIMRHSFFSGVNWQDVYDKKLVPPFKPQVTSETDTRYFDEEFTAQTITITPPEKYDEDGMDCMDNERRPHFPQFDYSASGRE", "experiment": "Inhibition of full length human Akt3 S472D mutant using GRPRTSSFAEGKK as substrate incubated for 40 mins by scintillation counting method", "outline": "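Eurofins KinaseProfiler enzymatic assay on human Akt isoforms. IC50 values are the mean of at least three independent replicates ± standard deviation.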"}, "[5]": {"system": "Huh-7", "experiment": "Induction of autophagy in human Huh-7 cells harboring mCherry-GFP-LC assessed as increase in autophagosome puncta formation at 0.2 uM by fluorescence assay", "assay_type": "functional, cell-based"}, "[6]": {"system": "Huh-7", "experiment": "Induction of autophagosome in human Huh-7 harboring GFP-LC3 cells at 0.2 uM in presence of 3-MA by fluorescence microscopic analysis", "assay_type": "functional, cell-based"}, "[7]": {"experiment": "Effect on total AKT protein level in human Huh-7 cells at 0.1 to 0.2 uM by Western blot analysis", "assay_type": "ADME, cell-based", "details": "huh-7, 0.2 µM, dose 0.1-0.2 µM", "outline": "(§1)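 Huh-7 cells were treated with or without compound. Total protein extracts were separated by SDS-PAGE and transferred to PVDF. Membranes were probed with primary antibodies, then HRP-conjugated secondary antibody (1:10,000), and detected by enhanced chemiluminescence.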"}, "[8]": {"system": "Huh-7", "experiment": "Induction of apoptosis in human Huh-7 cells assessed as late apoptotic cells at 0.1 uM by Annexin V/propidium iodide staining based flow cytometric analysis (reference value: 3.15%)", "assay_type": "functional"}, "[9]": {"system": "Huh-7", "experiment": "Induction of autophagy in human Huh-7 cells assessed as increase in p62/SQSTM1 protein expression at 0.1 to 0.2 uM by Western blot analysis", "assay_type": "functional, cell-based", "details": "dose 0.1-0.2 µM", "outline": "as §1"}, "[10]": {"system": "Huh-7", "experiment": "Antitumour activity against human Huh-7 cells xenografted in nude mouse assessed as reduction in tumour weight at […], ip up to 15 days", "assay_type": "functional, organism-based", "details": "time day <=15"}, "[11]": {"system": "HepG2", "experiment": "Cytotoxicity against human HepG2 cells assessed as reduction in cell viability by MTT assay", "assay_type": "functional, cell-based", "outline": "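Hepatoma cells were grown in DMEM with 10% FBS and streptomycin, then treated with compounds. Viability was read by MTT.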"}, "[12]": {"system": "RAC-beta serine/threonine-protein kinase (Homo sapiens), P31751 [S474D]", "sequence (P31751 whole entry S474D)": "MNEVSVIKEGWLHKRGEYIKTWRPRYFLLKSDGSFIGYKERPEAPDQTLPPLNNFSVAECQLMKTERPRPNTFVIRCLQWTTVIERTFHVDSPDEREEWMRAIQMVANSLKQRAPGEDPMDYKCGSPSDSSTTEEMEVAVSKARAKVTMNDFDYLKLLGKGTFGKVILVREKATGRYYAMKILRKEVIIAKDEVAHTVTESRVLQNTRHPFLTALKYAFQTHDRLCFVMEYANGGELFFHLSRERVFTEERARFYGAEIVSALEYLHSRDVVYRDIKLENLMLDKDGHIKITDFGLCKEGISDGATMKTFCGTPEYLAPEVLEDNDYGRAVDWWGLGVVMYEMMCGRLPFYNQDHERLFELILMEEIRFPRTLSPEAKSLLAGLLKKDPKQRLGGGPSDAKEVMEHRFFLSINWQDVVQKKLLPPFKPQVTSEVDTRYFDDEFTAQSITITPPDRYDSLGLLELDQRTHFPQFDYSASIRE", "experiment": "Inhibition of full length human Akt2 S474D mutant assessed as remaining activity at 1 uM using GRPRTSSFAEGKK as substrate incubated for 40 mins by scintillation counting method relative to control", "outline": "(§2)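 Eurofins KinaseProfiler kinase assay on human Akt1, Akt2 and Akt3. Compounds were tested at 1 µM. Residual kinase activity is reported as % of control.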"}, "[13]": {"system": "Huh-7", "experiment": "Induction of apoptosis in human Huh-7 cells assessed as upregulation of cleaved caspase-3 protein expression at 0.1 to 0.2 uM by Western blot analysis", "assay_type": "functional, cell-based", "details": "dose 0.1-0.2 µM", "outline": "as §1"}, "[14]": {"system": "RAC-gamma serine/threonine-protein kinase (Homo sapiens), Q9Y243 [S472D]", "sequence (Q9Y243 whole entry S472D)": "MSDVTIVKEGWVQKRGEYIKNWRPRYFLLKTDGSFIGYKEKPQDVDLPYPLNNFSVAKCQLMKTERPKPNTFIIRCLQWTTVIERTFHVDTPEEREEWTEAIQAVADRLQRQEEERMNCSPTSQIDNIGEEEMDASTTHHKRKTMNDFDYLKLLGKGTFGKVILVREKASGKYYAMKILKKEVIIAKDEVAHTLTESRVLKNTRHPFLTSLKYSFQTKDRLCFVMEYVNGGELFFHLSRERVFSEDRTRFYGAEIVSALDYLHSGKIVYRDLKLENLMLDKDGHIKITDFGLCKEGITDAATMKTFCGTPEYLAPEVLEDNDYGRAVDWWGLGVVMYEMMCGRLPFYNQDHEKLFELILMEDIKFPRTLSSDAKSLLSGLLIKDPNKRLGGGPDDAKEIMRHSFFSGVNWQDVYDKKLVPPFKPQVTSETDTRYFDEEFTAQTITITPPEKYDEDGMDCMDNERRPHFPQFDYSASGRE", "experiment": "Inhibition of full length human Akt3 S472D mutant assessed as remaining activity at 1 uM using GRPRTSSFAEGKK as substrate incubated for 40 mins by scintillation counting method relative to control", "outline": "as §2"}, "[15]": {"system": "Huh-7", "experiment": "Induction of apoptosis in human Huh-7 cells assessed as viable cells at 0.2 uM by Annexin V/propidium iodide staining based flow cytometric analysis (reference value: 94.83%)", "assay_type": "functional", "details": "read-out: Activity"}, "[16]": {"system": "Huh-7", "experiment": "Antitumour activity against human Huh-7 cells xenografted in nude mouse assessed as decrease in p62/SQSTMI at 20 to 50 mg/kg, ip up to 15 days by immunohistochemical analysis", "assay_type": "functional, organism-based", "details": "dose 20-50 mg/kg, time day <=15", "outline": "(§3)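 Tumors came from Huh-7 xenografted nude mice dosed intraperitoneally at 25 or 50 mg/Kg for 15 days. For IHC, sections underwent microwave antigen retrieval (EDTA pH 8.0 or citrate pH 6.0), then primary antibody at 37 °C for 30-40 min. HRP polymer/secondary was applied for 30 min, with DAB development and control IgG.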"}, "[17]": {"system": "Huh-7", "experiment": "Induction of autophagy in human Huh-7 cells assessed as reduction in cathepsin D activity at 0.2 uM in presence of Baf-A1", "assay_type": "functional, cell-based"}, "[18]": {"system": "Hep 3B2", "experiment": "Induction of autophagy in human Hep3B cells harboring GFP-LC3 assessed as increase in number of the autophagosome puncta at 0.2 uM after 6 hrs", "assay_type": "functional, cell-based", "outline": "(§4)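 GFP-LC3-transfected cells were exposed to saline or compound for 6 h, then fixed with paraformaldehyde. Autophagosome puncta were scored by fluorescence of accumulated GFP-LC3.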"}, "[19]": {"system": "Huh-7", "experiment": "Antitumour activity against human Huh-7 cells xenografted in nude mouse assessed as decrease in phosphorylation of AKT at 20 to 50 mg/kg, ip up to 15 days by immunohistochemical analysis", "assay_type": "functional, organism-based", "details": "dose 20-50 mg/kg, time day <=15", "outline": "as §3"}, "[20]": {"system": "Huh-7", "experiment": "Antitumour activity against human Huh-7 cells xenografted in nude mouse assessed as decrease in Ki-67 at […], ip up to 15 days by immunohistochemical analysis", "assay_type": "functional, organism-based", "details": "time day <=15", "outline": "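Subcutaneous Huh-7 xenografts in nude mice were dosed intraperitoneally at 25 or 50 mg/kg and followed over days 1–15. For IHC, tumour sections had microwave antigen retrieval in EDTA (pH 8.0) or citrate (pH 6.0) buffer. They were incubated with primary antibody at 37 °C for 30–40 min, then secondary antibody with HRP polymer for 30 min, and developed with DAB. Normal IgG served as negative control.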"}, "[21]": {"system": "Huh-7", "experiment": "Induction of autophagy flux arrest in human Huh-7 cells assessed as reduction in LAMP1 at 0.2 uM by immunofluorescence staining based assay", "assay_type": "functional, cell-based", "outline": "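Huh-7 cells with or without 0.2 µM compound were immunofluorescently co-stained for LC3 (autophagosome) and LAMP1 (lysosome). Co-localization was assessed by fluorescence imaging.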"}, "[22]": {"system": "Huh-7", "experiment": "Induction of autophagy in human Huh-7 cells assessed as reduction in cathepsin B activity at 0.2 uM in presence of 3-MA", "assay_type": "functional, cell-based"}, "[23]": {"system": "Huh-7", "experiment": "Induction of autophagy in human Huh-7 cells harboring GFP-LC3 assessed as increase in number of the autophagosome puncta at 0.2 uM after 6 hrs", "assay_type": "functional, cell-based", "outline": "as §4"}, "[24]": {"system": "Huh-7", "experiment": "Induction of apoptosis in human Huh-7 cells assessed as upregulation of cytochromeC protein expression at 0.1 to 0.2 uM by Western blot analysis", "assay_type": "functional, cell-based", "details": "dose 0.1-0.2 µM", "outline": "as §1"}, "[25]": {"system": "Huh-7", "experiment": "Induction of apoptosis in human Huh-7 cells assessed as late apoptotic cells at 0.2 uM by Annexin V/propidium iodide staining based flow cytometric analysis (reference value: 3.15%)", "assay_type": "functional"}, "[26]": {"organism": "Homo sapiens", "experiment": "Inhibition of full length human Akt1 […] mutant assessed as remaining activity at 1 uM using GRPRTSSFAEGKK as substrate incubated for 40 mins by scintillation counting method relative to control", "outline": "as §2"}, "[27]": {"system": "Huh-7", "experiment": "Induction of apoptosis in human Huh-7 cells assessed as viable cells at 0.1 uM by Annexin V/propidium iodide staining based flow cytometric analysis (reference value: 94.83%)", "assay_type": "functional", "details": "read-out: Activity"}}, "note": "Active and inactive are the calls of the source. The rule behind the calls is not given here.", "data": [{"smiles": "O=C(C(CNC1CCCC1)c1ccc(Cl)cc1)N1CCN(c2ncnc3sc4c(c23)CCC4)CC1", "note": "(configuration not stated)", "values": [{"measurement": "Activity", "setting": "[1]", "result": "Active"}, {"measurement": "Activity", "setting": "[2]", "result": "Dose-dependent effect"}, {"measurement": "Activity", "setting": "[3]", "result": "Active"}, {"measurement": "IC50", "setting": "[4]", "result": 129, "unit": "nM"}, {"measurement": "Activity", "setting": "[5]", "result": "Active"}, {"measurement": "Activity", "setting": "[6]", "result": "inactive"}, {"measurement": "Activity", "setting": "[7]", "result": "Non-Toxic"}, {"measurement": "Activity", "setting": "[8]", "result": 7.92, "unit": "%"}, {"measurement": "Activity", "setting": "[9]", "result": "Active"}, {"measurement": "Activity", "setting": "[10]", "result": "Active"}, {"measurement": "IC50", "setting": "[11]", "result": 183, "unit": "nM"}, {"measurement": "Activity", "setting": "[12]", "result": 63, "unit": "%"}, {"measurement": "Activity", "setting": "[13]", "result": "Active"}, {"measurement": "Activity", "setting": "[14]", "result": 22, "unit": "%"}, {"measurement": "viability at 0.2 µM", "setting": "[15]", "result": 80.8, "unit": "%"}, {"measurement": "Activity", "setting": "[16]", "result": "Active"}, {"measurement": "Activity", "setting": "[17]", "result": "Active"}, {"measurement": "Activity", "setting": "[18]", "result": "Active"}, {"measurement": "Activity", "setting": "[19]", "result": "Active"}, {"measurement": "Activity", "setting": "[20]", "result": "Active"}, {"measurement": "Activity", "setting": "[21]", "result": "Active"}, {"measurement": "Activity", "setting": "[22]", "result": "inactive"}, {"measurement": "Activity", "setting": "[23]", "result": "Active"}, {"measurement": "Activity", "setting": "[24]", "result": "Active"}, {"measurement": "Activity", "setting": "[25]", "result": 9.13, "unit": "%"}, {"measurement": "Activity", "setting": "[26]", "result": 1, "unit": "%"}, {"measurement": "viability at 0.1 µM", "setting": "[27]", "result": 84.2, "unit": "%"}]}]}
